Laboratory results: ChEMBL document CHEMBL1151762, “5-(1-Acetoxyvinyl)-cycloSaligenyl-2',3'-dideoxy-2',3'- didehydrothymidine monophosphates, a second type of new, enzymatically activated cycloSaligenyl pronucleotides” (J Med Chem, 2008)

What was measured:
[1] = tested on: Human immunodeficiency virus 2; assay: Antiviral activity against HIV2 replication in human thymidine kinase deficient CEM cells assessed as virus-induced cytopathic effect; type: functional, organism-based; conditions: Human immunodeficiency virus 2, CCRF-CEM
Method in brief: (§1)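 CEM T-lymphocyte cultures (wild-type CEM/0 or thymidine kinase-deficient CEM/TK-) infected with HIV-1 or HIV-2; read-out is virus-induced cytopathic effect (giant cell formation). EC50 = 50% effective concentration, given as the mean of two to three independent experiments.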

[2] = Cytotoxicity against human wild type CEM/0 cells; type: cell-based; conditions: CCRF-CEM
Method in brief: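 Wild-type CEM cells; cytostatic activity reported as the 50% cytostatic concentration.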

[3] = Chemical stability assessed as half life of hydrolysis in 25 mM phosphate buffer at pH 7.3; type: physicochemical
Method in brief: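 Triesters incubated at pH 7.3 in aqueous 25 mM phosphate buffer and followed by HPLC. Half-life is taken from disappearance of the triester.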

[4] = Chemical stability assessed as half life of hydrolysis in RPMI-1640 culture medium at pH 7.6 in presence 10% heat-inactivated fetal calf serum; type: physicochemical
Method in brief: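 RPMI-1640 with 10% heat-inactivated fetal calf serum, pH 7.6 (the antiviral test medium), used in place of cell extract and run by the same HPLC procedure. Half-life is taken from disappearance of the triester.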

[5] = tested on: Human immunodeficiency virus 1; assay: Antiviral activity against HIV1 replication in human wild type CEM/0 cells assessed as virus-induced cytopathic effect; type: functional, organism-based; conditions: Human immunodeficiency virus 1, CCRF-CEM; method in brief: as §1
[6] = tested on: Human immunodeficiency virus 2; assay: Antiviral activity against HIV2 replication in human wild type CEM/0 cells assessed as virus-induced cytopathic effect; type: functional, organism-based; conditions: Human immunodeficiency virus 2, CCRF-CEM; method in brief: as §1
[7] = Chemical stability assessed as half life of hydrolysis in CEM cell extracts at pH 6.9; type: physicochemical, CCRF-CEM; conditions: human
Method in brief: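 T-lymphocyte CEM cell extracts at pH 6.9, analysed by HPLC. Half-life is taken from disappearance of the triester.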

`Cc1cn([C@H]2C=C[C@@H](COP3(=O)OCc4cc(C=O)cc(C(C)(C)C)c4O3)O2)c(=O)[nH]c1=O` (some centres not stated) gave an EC50 [1] of 15000 nM and a CC50 [2] of 33 µM.
`CC(=O)OC(OC(C)=O)c1cc2c(c(C(C)(C)C)c1)OP(=O)(OC[C@@H]1C=C[C@H](n3cc(C)c(=O)[nH]c3=O)O1)OC2` (some centres not stated) showed an EC50 [1] of 780 nM and a CC50 [2] of 19 µM.
Compound `CC(=O)c1ccc2c(c1)COP(=O)(OC[C@@H]1C=C[C@H](n3cc(C)c(=O)[nH]c3=O)O1)O2` (some centres not stated) has a half-life [3] of 18 min, a half-life [4] of 36 min and an EC50 [5] of 1300 nM. For the same compound, the EC50 [6] was 3000 nM, the EC50 [1] was greater than 50000 nM and the CC50 [2] was 148 µM.
In the case of `CC(=O)c1cc(C)c2c(c1)COP(=O)(OC[C@@H]1C=C[C@H](n3cc(C)c(=O)[nH]c3=O)O1)O2` (some centres not stated), the half-life [3] is reported as 45 min, the half-life [4] is reported as 60 min and the EC50 [5] is reported as 540 nM. It also gave an EC50 [6] of 2200 nM, an EC50 [1] of 36000 nM and a CC50 [2] of 96 µM.
In the case of `Cc1cn([C@H]2C=C[C@@H](CO[P@@]3(=O)OCc4cc(C(OC(=O)C(C)C)OC(=O)C(C)C)cc(C(C)(C)C)c4O3)O2)c(=O)[nH]c1=O`, the EC50 [1] is reported as 3600 nM and the CC50 [2] is reported as 40 µM.
With `CC(=O)OC(OC(C)=O)c1cc2c(c(C(C)(C)C)c1)O[P@](=O)(OC[C@@H]1C=C[C@H](n3cc(C)c(=O)[nH]c3=O)O1)OC2` the EC50 [1] was 290 nM and the CC50 [2] was 17 µM.
For `CC(=O)OC(OC(C)=O)c1cc2c(c(C(C)(C)C)c1)O[P@@](=O)(OC[C@@H]1C=C[C@H](n3cc(C)c(=O)[nH]c3=O)O1)OC2`, the EC50 [1] was 3900 nM and the CC50 [2] was 51 µM.
`C=C(OC(C)=O)c1cc2c(c(C(C)(C)C)c1)O[P@](=O)(OC[C@@H]1C=C[C@H](n3cc(C)c(=O)[nH]c3=O)O1)OC2` showed a half-life [3] of 810 min, a half-life [7] of 2.4 min and a half-life [4] of 456 min. It also gave an EC50 [5] of 210 nM, an EC50 [6] of 800 nM and an EC50 [1] of 270 nM. The CC50 [2] was 20 µM.
`C=C(OC(C)=O)c1cc2c(c(C(C)(C)C)c1)O[P@@](=O)(OC[C@@H]1C=C[C@H](n3cc(C)c(=O)[nH]c3=O)O1)OC2` showed a half-life [3] of 678 min, a half-life [7] of 2.4 min and a half-life [4] of 222 min. The EC50 [5] was 470 nM, the EC50 [6] was 1100 nM and the EC50 [1] was 1700 nM. The CC50 [2] was 67 µM.
With `Cc1cn([C@H]2C=C[C@@H](CO[P@@]3(=O)OCc4cc(C=O)cc(C(C)(C)C)c4O3)O2)c(=O)[nH]c1=O` the EC50 [1] was 10000 nM and the CC50 [2] was 41 µM.
`CC(=O)c1cc2c(c(C(C)(C)C)c1)O[P@@](=O)(OC[C@@H]1C=C[C@H](n3cc(C)c(=O)[nH]c3=O)O1)OC2` showed a half-life [3] of 138 min, a half-life [4] of 120 min and an EC50 [5] of 750 nM. It also gave an EC50 [6] of 1200 nM, an EC50 [1] of 2800 nM and a CC50 [2] of 64 µM.
Compound `C=C(OC(C)=O)c1ccc2c(c1)COP(=O)(OC[C@@H]1C=C[C@H](n3cc(C)c(=O)[nH]c3=O)O1)O2` (some centres not stated) has a half-life [3] of 84 min, a half-life [7] of 7.8 min and a half-life [4] of 60 min. The EC50 [5] was 650 nM, the EC50 [6] was 800 nM and the EC50 [1] was greater than 50000 nM. It also gave a CC50 [2] of 111 µM.
Work on `Cc1cn([C@H]2C=C[C@@H](CO[P@]3(=O)OCc4cc(C=O)cc(C(C)(C)C)c4O3)O2)c(=O)[nH]c1=O` yielded an EC50 [1] of 2600 nM and a CC50 [2] of 27 µM.
Work on `Cc1cn([C@H]2C=C[C@@H](CO[P@]3(=O)OCc4cc(C(OC(=O)C(C)C)OC(=O)C(C)C)cc(C(C)(C)C)c4O3)O2)c(=O)[nH]c1=O` yielded an EC50 [1] of 1400 nM and a CC50 [2] of 14 µM.
For `Cc1cn([C@H]2C=C[C@@H](COP3(=O)OCc4cc(C(OC(=O)C(C)C)OC(=O)C(C)C)cc(C(C)(C)C)c4O3)O2)c(=O)[nH]c1=O` (some centres not stated), the EC50 [1] was 2400 nM and the CC50 [2] was 20 µM.
With `CC(=O)c1cc2c(c(C(C)(C)C)c1)OP(=O)(OC[C@@H]1C=C[C@H](n3cc(C)c(=O)[nH]c3=O)O1)OC2` (some centres not stated) the half-life [3] was 138 min, the half-life [4] was 150 min and the EC50 [5] was 450 nM. It also gave an EC50 [6] of 870 nM, an EC50 [1] of 1700 nM and a CC50 [2] of 49 µM.
Compound `C=C(OC(C)=O)c1cc2c(c(C(C)(C)C)c1)OP(=O)(OC[C@@H]1C=C[C@H](n3cc(C)c(=O)[nH]c3=O)O1)OC2` (some centres not stated) has a half-life [3] of 738 min, a half-life [7] of 2.4 min and a half-life [4] of 312 min. It also gave an EC50 [5] of 470 nM, an EC50 [6] of 880 nM and an EC50 [1] of 1700 nM. It also gave a CC50 [2] of 49 µM.
With `CC(=O)c1cc2c(c(C(C)(C)C)c1)O[P@](=O)(OC[C@@H]1C=C[C@H](n3cc(C)c(=O)[nH]c3=O)O1)OC2` the half-life [3] was 138 min, the half-life [4] was 192 min and the EC50 [5] was 180 nM. The EC50 [6] was 510 nM, the EC50 [1] was 550 nM and the CC50 [2] was 56 µM.
In the case of `C=C(OC(C)=O)c1cc(C)c2c(c1)COP(=O)(OC[C@@H]1C=C[C@H](n3cc(C)c(=O)[nH]c3=O)O1)O2` (some centres not stated), the half-life [3] is reported as 366 min, the half-life [7] is reported as 4.2 min and the half-life [4] is reported as 108 min. The EC50 [5] was 180 nM, the EC50 [6] was 400 nM and the EC50 [1] was 730 nM. The CC50 [2] was 18 µM.
For `Cc1cn([C@H]2C=C[C@@H](CO)O2)c(=O)[nH]c1=O` [STAVUDINE], the EC50 [5] was 850 nM, the EC50 [6] was 1100 nM and the EC50 [1] was 69000 nM. The CC50 [2] was 220 µM.
